In ChEMBL document CHEMBL4411315, “Discovery of Novel Dual Histone Deacetylase and Mammalian Target of Rapamycin Target Inhibitors as a Promising Strategy for Cancer Therapy” (J Med Chem, 2019):
Active and inactive are the calls of the source. The calls are words filed in the database; no cut-off is given here.

Columns and labels:
MV4-11 [1] = test: Induction of apoptosis in human MV4-11 cells assessed as early apoptotic cells at 1 uM after 48 hrs by Annexin V-FITC/propidium iodide staining-based flow cytometric analysis (reference value: 10.7%); format: functional
MV4-11 [2] = test: Induction of apoptosis in human MV4-11 cells assessed as late apoptotic cells at 1 uM after 48 hrs by Annexin V-FITC/propidium iodide staining-based flow cytometric analysis (reference value: 5.03%); format: functional
MV4-11 [3] = test: Induction of apoptosis in human MV4-11 cells assessed as necrotic cells at 1 uM after 48 hrs by Annexin V-FITC/propidium iodide staining-based flow cytometric analysis (reference value: 0.17%); format: functional
MV4-11 [4] = test: Induction of apoptosis in human MV4-11 cells assessed as viable cells at 1 uM after 48 hrs by Annexin V-FITC/propidium iodide staining-based flow cytometric analysis (reference value: 84.1%); format: functional
MV4-11 [5] = test: Induction of apoptosis in human MV4-11 cells assessed as early apoptotic cells at 1 uM after 48 hrs in presence of 0.3 uM RAPA by Annexin V-FITC/propidium iodide staining-based flow cytometric analysis (reference value: 10.7%); format: functional
MV4-11 [6] = test: Induction of apoptosis in human MV4-11 cells assessed as late apoptotic cells at 1 uM after 48 hrs in presence of 0.3 uM RAPA by Annexin V-FITC/propidium iodide staining-based flow cytometric analysis (reference value: 5.03%); format: functional
MV4-11 [7] = test: Induction of apoptosis in human MV4-11 cells assessed as necrotic cells at 1 uM after 48 hrs in presence of 0.3 uM RAPA by Annexin V-FITC/propidium iodide staining-based flow cytometric analysis (reference value: 0.17%); format: functional
MV4-11 [8] = test: Induction of apoptosis in human MV4-11 cells assessed as viable cells at 1 uM after 48 hrs in presence of 0.3 uM RAPA by Annexin V-FITC/propidium iodide staining-based flow cytometric analysis (reference value: 84.1%); format: functional
MM1.S [9] = test: Induction of apoptosis in human MM1S cells assessed as early apoptotic cells at 1 uM after 48 hrs by Annexin V-FITC/propidium iodide staining-based flow cytometric analysis (reference value: 0.38%); format: functional
MM1.S [10] = test: Induction of apoptosis in human MM1S cells assessed as late apoptotic cells at 1 uM after 48 hrs by Annexin V-FITC/propidium iodide staining-based flow cytometric analysis (reference value: 0.42%); format: functional
MM1.S [11] = test: Induction of apoptosis in human MM1S cells assessed as necrotic cells at 1 uM after 48 hrs by Annexin V-FITC/propidium iodide staining-based flow cytometric analysis (reference value: 0.32%); format: functional
MM1.S [12] = test: Induction of apoptosis in human MM1S cells assessed as viable cells at 1 uM after 48 hrs by Annexin V-FITC/propidium iodide staining-based flow cytometric analysis (reference value: 98.9%); format: functional
MM1.S [13] = test: Induction of apoptosis in human MM1S cells assessed as early apoptotic cells at 1 uM after 48 hrs in presence of 0.3 uM RAPA by Annexin V-FITC/propidium iodide staining-based flow cytometric analysis (reference value: 0.38%); format: functional
MM1.S [14] = test: Induction of apoptosis in human MM1S cells assessed as late apoptotic cells at 1 uM after 48 hrs in presence of 0.3 uM RAPA by Annexin V-FITC/propidium iodide staining-based flow cytometric analysis (reference value: 0.42%); format: functional
MM1.S [15] = test: Induction of apoptosis in human MM1S cells assessed as necrotic cells at 1 uM after 48 hrs in presence of 0.3 uM RAPA by Annexin V-FITC/propidium iodide staining-based flow cytometric analysis (reference value: 0.32%); format: functional
MM1.S [16] = test: Induction of apoptosis in human MM1S cells assessed as viable cells at 1 uM after 48 hrs in presence of 0.3 uM RAPA by Annexin V-FITC/propidium iodide staining-based flow cytometric analysis (reference value: 98.9%); format: functional
[17] = Toxicity against NOD/SCID mouse xenografted with human MM1S cells assessed as mouse survival at 50 mg/kg, po qd administered for 10 days co-treated with 25 mg/kg RAPA; format: organism-based; conditions: in vivo, 240 h
Method in brief: (§1)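 MM1S s.c. xenograft: 10^7 cells in serum-free RPMI 1640, right flank, female NOD/SCID mice aged 5-6 weeks, randomised at 100-200 mm3 (n=6 per group). Oral daily dosing used physiological saline with 2.5% DMSO and 10% cyclodextrin, pH 9; the combination was given as a suspension. Caliper measurements were taken every 2 days. Survivors were counted.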

[18] = Toxicity against NOD/SCID mouse xenografted with human MM1S cells assessed as mouse survival at 50 mg/kg, po qd administered for 10 days; format: organism-based; conditions: in vivo, 240 h; method in brief: as §1
MV4-11 [19] = test: Antiproliferative activity against human MV4-11 cells after 72 hrs by MTT assay; format: functional, cell-based; conditions: MV4-11, 72 h
OCI-AML2 = test: Antiproliferative activity against human OCI-AML2 cells after 72 hrs by MTT assay; format: functional, cell-based; conditions: OCI-AML2, 72 h
OCI-AML-3 = test: Antiproliferative activity against human OCI-AML3 cells after 72 hrs by MTT assay; format: functional, cell-based; conditions: OCI-AML-3, 72 h
MV4-11 [20] = test: Induction of apoptosis in human MV4-11 cells assessed as early apoptotic cells at 0.3 uM after 48 hrs in presence of 1 uM SAHA by Annexin V-FITC/propidium iodide staining-based flow cytometric analysis (reference value: 10.7%); format: functional
MV4-11 [21] = test: Induction of apoptosis in human MV4-11 cells assessed as late apoptotic cells at 0.3 uM after 48 hrs in presence of 1 uM SAHA by Annexin V-FITC/propidium iodide staining-based flow cytometric analysis (reference value: 5.03%); format: functional
MV4-11 [22] = test: Induction of apoptosis in human MV4-11 cells assessed as necrotic cells at 0.3 uM after 48 hrs in presence of 1 uM SAHA by Annexin V-FITC/propidium iodide staining-based flow cytometric analysis (reference value: 0.17%); format: functional
MV4-11 [23] = test: Induction of apoptosis in human MV4-11 cells assessed as viable cells at 0.3 uM after 48 hrs in presence of 1 uM SAHA by Annexin V-FITC/propidium iodide staining-based flow cytometric analysis (reference value: 84.1%); format: functional
MM1.S [24] = test: Induction of apoptosis in human MM1S cells assessed as early apoptotic cells at 0.3 uM after 48 hrs in presence of 1 uM SAHA by Annexin V-FITC/propidium iodide staining-based flow cytometric analysis (reference value: 0.38%); format: functional
MM1.S [25] = test: Induction of apoptosis in human MM1S cells assessed as late apoptotic cells at 0.3 uM after 48 hrs in presence of 1 uM SAHA by Annexin V-FITC/propidium iodide staining-based flow cytometric analysis (reference value: 0.42%); format: functional
MM1.S [26] = test: Induction of apoptosis in human MM1S cells assessed as necrotic cells at 0.3 uM after 48 hrs in presence of 1 uM SAHA by Annexin V-FITC/propidium iodide staining-based flow cytometric analysis (reference value: 0.32%); format: functional
MM1.S [27] = test: Induction of apoptosis in human MM1S cells assessed as viable cells at 0.3 uM after 48 hrs in presence of 1 uM SAHA by Annexin V-FITC/propidium iodide staining-based flow cytometric analysis (reference value: 98.9%); format: functional
[28] = Toxicity against NOD/SCID mouse xenografted with human MM1S cells assessed as mouse survival at 25 mg/kg, po qd administered for 10 days co-treated with 50 mg/kg SAHA; format: organism-based; conditions: in vivo, 240 h; method in brief: as §1
[29] = target: T1, Serine/threonine-protein kinase mTOR (Homo sapiens, UniProt P42345); conditions: MV4-11, 1 to 10 uM
[30] = target: T1, Serine/threonine-protein kinase mTOR; conditions: MV4-11, 1 to 10 uM; remark: listed apart in the source
[31] = target: T1, Serine/threonine-protein kinase mTOR; conditions: MV4-11, 10 uM
MM1.S [32] = test: Antitumor activity against human MM1S cells xenografted in NOD/SCID mouse assessed as tumor growth inhibition at 25 mg/kg, po qd administered for 10 days and measured every 2 days post last dose in presence of 50 mg/kg SAHA by caliper method relative to control

O=C(CCCCCCC(=O)Nc1ccccc1)NO [VORINOSTAT]
Activity (MV4-11 [1]): 40% | Activity (MV4-11 [2]): 37.9% | Activity (MV4-11 [3]): 3.51% | Activity (MV4-11 [4]): 18.6% | Activity (MV4-11 [5]): 37% | Activity (MV4-11 [6]): 42.4% | Activity (MV4-11 [7]): 3.48% | Activity (MV4-11 [8]): 17.1% | Activity (MM1.S [9]): 9.68% | Activity (MM1.S [10]): 11.8% | Activity (MM1.S [11]): 3.04% | Activity (MM1.S [12]): 75.4% | Activity (MM1.S [13]): 15% | Activity (MM1.S [14]): 29.7% | Activity (MM1.S [15]): 1.74% | Activity (MM1.S [16]): 53.6% | Activity [17]: Non-Toxic | Activity [18]: Non-Toxic

CO[C@H]1C[C@@H]2CC[C@@H](C)[C@@](O)(O2)C(=O)C(=O)N2CCCC[C@H]2C(=O)O[C@H]([C@H](C)C[C@@H]2CC[C@@H](O)[C@H](OC)C2)CC(=O)[C@H](C)/C=C(\C)[C@@H](O)[C@@H](OC)C(=O)[C@H](C)C[C@H](C)/C=C/C=C/C=C/1C [SIROLIMUS]
IC50 (MV4-11 [19]): > 500 nM | IC50 (OCI-AML2): > 500 nM | IC50 (OCI-AML-3): > 500 nM | Activity (MV4-11 [1]): 15.3% | Activity (MV4-11 [2]): 5.77% | Activity (MV4-11 [3]): 0.6% | viability at 1 µM (MV4-11 [4]; Homo sapiens, MV4-11, 48 h, read-out: Activity): 78.3% | Activity (MV4-11 [20]): 37% | Activity (MV4-11 [21]): 42.4% | Activity (MV4-11 [22]): 3.48% | Activity (MV4-11 [23]): 17.1% | Activity (MM1.S [9]): 0.45% | Activity (MM1.S [10]): 2.81% | Activity (MM1.S [11]): 0.47% | viability at 1 µM (MM1.S [12]; Homo sapiens, MM1.S, 48 h, read-out: Activity): 96.3% | Activity (MM1.S [24]): 15% | Activity (MM1.S [25]): 29.7% | Activity (MM1.S [26]): 1.74% | Activity (MM1.S [27]): 53.6% | Activity [28]: Non-Toxic | inhibition [29]: Active | inhibition [30]: Active | inhibition [31]: Active | TGI (MM1.S [32]): 73.8%
